For assay [1], the system named is L1210. The assay can be described thus: Antitumor activity against ip implanted L1210 leukemia in mice expressed as active dose range (1 qd treatment schedule) required to produce increase in life span by >25% was determined; Range is 300-500. Format: functional, Mus musculus. In short, it runs like this:
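DBA/2J mice, groups of 6 (23-28 g), were inoculated ip with 1 × 10^6 L1210 cells on day 0. Dosing was ip from 24 h, in 0.9% NaCl with 0.5% Tween-80 (sonicated solution or suspension). Mice were observed daily until death or day 45. Median survival T/C followed NCI protocols, and ILS = (T/C − 1) × 100. Active range means doses giving ILS ≥25%; optimal dose means greatest ILS.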

Assay [2] concerns P388. The experiment in a line: Antitumor activity was determined against the ip implanted P388 leukemia in mice by percent median survival rate (treated/control) at 500 mg/kg (treatment of 1qd schedule) dosage; >45.0/11.0. Format: functional, Mus musculus. The conditions noted are these: route intraperitoneal.
Assay [3] deals with P388. The experiment in a line: Antitumor activity was determined against the ip implanted P388 leukemia in mice by range in survival days at 67 mg/kg (treatment of 1,5,9qd schedule) dosage; Range is 21-31. Format: functional, Mus musculus. To be noted: route intraperitoneal.
In assay [4] the test system is P388. The assay can be described thus: Antitumor activity was determined against the ip implanted P388 leukemia in mice by change in […] at 67 mg/kg (treatment of 1,5,9qd schedule) dosage. Format: functional, Mus musculus. To be noted: route intraperitoneal. In short, it runs like this: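 P388 leukemia, 1×10^6 cells implanted ip on day 0 into DBA/2J mice, groups of 6 (wt 23-33 g). Dosing ip started 24 h post-inoculation, vehicle 0.9% NaCl containing 0.5% Tween-80. Animals were observed daily until death or 45 days. Outputs were weight change, median survival T/C from survivors per NCI protocols, and %ILS = (T/C − 1) × 100.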

Assay [5] has as its system L1210. The assay can be described thus: Antitumor activity was determined against the ip implanted L1210 leukemia in mice by range in survival days at 300 mg/kg (treatment of 1qd schedule) dosage; Range is 14->45. Format: functional, Mus musculus. To be noted: route intraperitoneal. In short, it runs like this:
(§1)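 DBA/2J mice, 23-28 g, in groups of 6, were inoculated ip with 1×10^6 L1210 cells on day 0. Dosing was ip starting 24 h later on the stated daily schedules. Conjugates were given as sonicated solutions and reference prodrugs as suspensions in 0.9% NaCl with 0.5% Tween-80. Mice were observed daily until death or 45 days. Median survival T/C was calculated from survivors per NCI protocols.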

For assay [6], the system named is L1210. The experiment in a line: Antitumor activity was determined against the ic implanted L1210 lymphoid leukemia in mice by range in survival days at 133 mg/kg (1,5,9qd treatment schedule) dosage; Range is 15-22. Format: functional, Mus musculus.
In assay [7] the test system is L1210. The experiment in a line: Antitumor activity was determined against the ip implanted L1210 leukemia in mice by range in survival days at 80 mg/kg (treatment of 1-5qd schedule) dosage; Range is 21-30. Format: functional, Mus musculus. The conditions noted are these: route intraperitoneal. In short, it runs like this: as §1
In assay [8] the test system is L1210. The experiment in a line: Antitumor activity was determined against the ic implanted L1210 lymphoid leukemia in mice by range in survival days at 100 mg/kg (treatment of 1-5qd schedule) dosage; Range is 21-24. Format: functional, Mus musculus.
In assay [9] the test system is P388. The assay can be described thus: Antitumor activity was determined against the ip implanted P388 leukemia in mice by percent median survival rate (treated/control) at 60 mg/kg (treatment of 1-5qd schedule) dosage; >45.0/11.0. Format: functional, Mus musculus. The conditions noted are these: route intraperitoneal.
Assay [10] has as its system P388. The assay can be described thus: Antitumor activity against ip implanted P388 leukemia in mice expressed as active dose range (1-5qd treatment schedule) required to produce increase in life span by >25% was determined; Range is 40-60. Format: functional, Mus musculus. In short, it runs like this: (§2)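 P388 leukemia: 1 × 10^6 cells were given ip on day 0 to DBA/2J mice, groups of 6 (23-33 g). Treatment was ip from 24 h after inoculation, vehicle 0.9% NaCl with 0.5% Tween-80. Mice were observed daily until death or 45 days. Median survival T/C was calculated from survivors per NCI protocols, and ILS = (T/C − 1) × 100. Active range means doses giving ILS ≥25%; optimal dose means greatest ILS.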

Assay [11] has as its system HL-60. The experiment in a line: Compound was tested for the inhibition of human HL60 Leukemia. Format: functional, cell-based. In short, it runs like this: (§3)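 Human leukemia and solid tumor cells in culture were exposed to compound for 48 h. Viability was scored by trypan blue dye exclusion. IC50 (50% inhibition) was estimated from response curves of three separate experiments.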

Assay [12] deals with L1210. The assay can be described thus: Antitumor activity was determined against the ic implanted L1210 lymphoid leukemia in mice by change in […] at 100 mg/kg (treatment of 1-9qd schedule) dosage. Format: functional, Mus musculus. In short, it runs like this: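 DBA/2J mice, 6 per group (wt 26-32 g), inoculated ic with 1×10^5 L1210 cells on day 0. Dosing ip began 24 h after inoculation, with a sonicated solution or suspension in 0.9% NaCl containing 0.5% Tween-80, given over a range of doses. Animals were followed daily until death. Body weight change, median survival T/C, and %ILS = (T/C − 1) × 100 were computed from survivors per NCI protocols.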

The test system of assay [13] is L1210. The experiment in a line: Antitumor activity was determined against the ic implanted L1210 lymphoid leukemia in mice by percent increase in life span at 300 mg/kg (treatment of 1-5qd schedule) dosage. Format: functional, Mus musculus. In short, it runs like this:
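DBA/2J mice, groups of 6 (26-32 g), got 1 × 10^5 L1210 cells ic on day 0. Dosing was ip starting 24 h later, as a sonicated solution or suspension in 0.9% NaCl with 0.5% Tween-80, over a wide dose range. Mice were followed daily until death. Median survival T/C was taken from survivors per NCI protocols, and ILS = (T/C − 1) × 100. Active range means doses giving ILS ≥25%; optimal dose means greatest ILS.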

Assay [14] concerns Non-small cell lung cancer cell line. The assay can be described thus: Compound was tested for the inhibition of non- small cell lung cancer. Format: functional, cell-based. The conditions noted are these: Homo sapiens. In short, it runs like this:
as §3

Assay [15] has as its system P388. The experiment in a line: Antitumor activity was determined against the ip implanted P388 leukemia in mice by percent median survival rate (treated/control) at 200 mg/kg (treatment of 1-5qd schedule) dosage; 23.0/11.0. Format: functional, Mus musculus. The conditions noted are these: route intraperitoneal.
For assay [16], the system named is P388. The assay can be described thus: Antitumor activity was determined against the ip implanted P388 leukemia in mice by 45-day survivors in mice at 200 mg/kg (treatment of 1-5qd schedule) dosage. Format: functional, Mus musculus. To be noted: route intraperitoneal. In short, it runs like this: (§4)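 DBA/2J mice, 23-33 g, in groups of 6, were inoculated ip with 1×10^6 P388 cells on day 0. Dosing was ip from 24 h on the stated schedules, in 0.9% NaCl with 0.5% Tween-80 (sonicated solution or suspension). Survival was followed daily until death or 45 days. Median T/C was calculated from survivors per NCI protocols, with ILS = (T/C − 1) × 100.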

Assay [17] concerns P388. The experiment in a line: Antitumor activity was determined against the ip implanted P388 leukemia in mice by percent median survival rate (treated/control) at 500 mg/kg (treatment of 1qd schedule) dosage; 15.0/11.0. Format: functional, Mus musculus. To be noted: route intraperitoneal.
Assay [18] deals with P388. The experiment in a line: Antitumor activity against ip implanted P388 leukemia in mice expressed as active dose range (1 qd treatment schedule) required to produce increase in life span by >25% was determined; Range is 100-600. Format: functional, Mus musculus. In short, it runs like this: as §2
Assay [19] has as its system P388. The assay can be described thus: Antitumor activity was determined against the ip implanted P388 leukemia in mice by percent increase in life span at 200 mg/kg (treatment of 1-5qd schedule) dosage. Format: functional, Mus musculus. To be noted: route intraperitoneal. In short, it runs like this: as §4
The subject of assay [20] is L1210. The assay can be described thus: Antitumor activity was determined against the ic implanted L1210 lymphoid leukemia in mice by median survival time at 100 mg/kg (treatment of 1-9qd schedule) dosage; 14/7.0.

The T/C is the ratio of treated to control. For the compound `CCCCCCCCCCCCCCCCCCOCC(COP(=O)(O)OP(=O)(O)OC[C@H]1O[C@@H](n2ccc(N)nc2=O)[C@@H](O)[C@@H]1O)OC(=O)CCCCCCCCCCCCCCC` (mixture of isomers), the Active dose range in [1] was 300 mg/kg/day. The same compound displayed a T/C in [2] of more than 45%. This compound yielded a Range in assay [3] of 21. Moreover, the Weight change in assay [4] turned out to be 0.63 g mouse-1.

On to `CCCCCCCCCCCCCCCC(=O)OC[C@H](COP(=O)(O)OP(=O)(O)OC[C@H]1O[C@@H](n2ccc(N)nc2=O)[C@@H](O)[C@@H]1O)OC(=O)CCCCCCCCCCCCCCC`, for which the Range in assay [5] turned out to be 14; in assay [6], 15.

As for `CCCCCCCCCCCCCCCCOCC(COP(=O)(O)OP(=O)(O)OC[C@H]1O[C@@H](n2ccc(N)nc2=O)[C@@H](O)[C@@H]1O)OC(=O)CCCCCCCCCCCCCCC` (mixture of isomers), the Range in assay [7] and in assay [8] was 21 throughout. Also, the T/C in assay [9] is given as more than 45%. Also, the Active dose range in assay [10] is 40 mg/kg/day.

By IC50 is commonly meant the concentration that inhibits the measured activity by half. Read a low IC50 as greater potency. Consider `Nc1ccn([C@@H]2O[C@H](CO)[C@@H](O)[C@@H]2O)c(=O)n1` [CYTARABINE], for which the concentration for half-maximal inhibition (IC50) amounted to 0.13 µM in [11] and 34 µM in assay [14]. Moreover, the Weight change in assay [12] was -5.8. Further, the ILS was determined as 129 in [13] and 109 in assay [19]. The T/C in assay [15] is 23%; in [17], 15%. Also, in [16], the Survivors came to 0. This compound registered an Active dose range in [18] of 100 mg/kg/day. In assay [20], the median survival time came out at 14 days.

(Values after ChEMBL document CHEMBL1123247, “Nucleoside conjugates. 7. Synthesis and antitumor activity of 1-beta-D-arabinofuranosylcytosine conjugates of ether lipids” (J Med Chem, 1986).)
